# Results taken from ChEMBL document CHEMBL4138219, “Pyrano[3,2-a]carbazole alkaloids as effective agents against ischemic stroke in vitro and in vivo” (Eur J Med Chem, 2018).
# The source made the active and inactive calls. The calls are words filed in the database; no cut-off is given here.
# Key:
# [1] = test system: PC-12; assay: Cytoprotective activity against H2O2-induced damage in rat PC12 cells assessed as cell viability at 10 uM after 24 hrs by MTT assay (reference value: 70.1 +/- 3.7%); type: functional; conditions: PC-12, 24 h, read-out: Activity
# [2] = test system: PC-12; assay: Cytoprotective activity against oxygen-glucose deprivation/reoxygenation-induced damage in rat PC12 cells assessed as cell viability at 10 uM after 24 hrs by MTT assay (reference value: 70 +/- 5.1%); type: functional; conditions: PC-12, 24 h, read-out: Activity
# [3] = test system: Cortical neurone; assay: Neuroprotective activity against H2O2-induced damage in Sprague-Dawley rat primary cortical neurons assessed as cell viability at 10 uM after 24 hrs by MTT assay (reference value: 70 +/- 2.6%); type: functional; conditions: read-out: Activity
# [4] = test system: Cortical neurone; assay: Neuroprotective activity against H2O2-induced damage in Sprague-Dawley rat primary cortical neurons assessed as cell viability at 50 uM after 24 hrs by MTT assay (reference value: 70 +/- 2.6%); type: functional; conditions: read-out: Activity
# [5] = Antioxidant activity assessed as free radical scavenging activity at 25 mg/ml by ESR method; type: functional
# Outline: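 ESR spin-trapping was done at room temperature. 50 mmol/L TEMP and 25 mg/mL compound were mixed in DMSO and exposed to UVA light for 1 min before recording. Settings were 10 mW microwave power, 1 G field modulation and 150 G scan width.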
# [6] = test system: Cortical neurone; assay: Neuroprotective activity against H2O2-induced damage in Sprague-Dawley rat primary cortical neurons assessed as cell viability at 1 uM after 24 hrs by MTT assay (reference value: 70 +/- 2.6%); type: functional; conditions: read-out: Activity
# [7] = test system: Rattus norvegicus; assay: Reversal of middle cerebral artery occlusion and reperfusion-induced decrease in body weight in Sprague-Dawley rat assessed as body weight at 20 mg/kg administered via oral gavage as qd for 7 days measured on day 7 post reperfusion (reference value: 82%); type: functional; parameters: scale not given: the % may be the effect or the level left
# [8] = test system: Rattus norvegicus; assay: Reversal of middle cerebral artery occlusion and reperfusion-induced death in Sprague-Dawley rat assessed as survival rate at 20 mg/kg administered via oral gavage as qd for 7 days measured on day 7 post reperfusion (reference value: 50%); type: functional; conditions: 168 h
# [9] = test system: Rattus norvegicus; assay: Reversal of middle cerebral artery occlusion and reperfusion-induced death in Sprague-Dawley rat assessed as survival rate at 80 mg/kg administered via oral gavage as qd for 7 days measured on day 7 post reperfusion (reference value: 50%); type: functional
# [10] = test system: Rattus norvegicus; assay: Reversal of middle cerebral artery occlusion and reperfusion-induced death in Sprague-Dawley rat assessed as survival rate at 40 mg/kg administered via oral gavage as qd for 7 days measured on day 7 post reperfusion (reference value: 50%); type: functional; conditions: 168 h
# [11] = test system: Rattus norvegicus; assay: Increase in neurological function in Sprague-Dawley rat middle cerebral artery occlusion and reperfusion model assessed as decrease in behavior deficit at 20 to 80 mg/kg administered via oral gavage as qd for 7 days measured on day 7 post reperfusion by Zea Longa's test; type: functional, organism-based
# Outline: (§1)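 Male SD rats (260–280 g) underwent MCAO with reperfusion. They were randomized to model, 80 mg/kg 3-n-butylphthalide, or compound at 20, 40 or 80 mg/kg. Rats without neurological impairment after reperfusion were excluded. Neurological deficit was scored on days 1–7 by the Zea Longa test, and forelimb falls were counted in a grid test.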
# [12] = test system: Rattus norvegicus; assay: Increase in neurological function in Sprague-Dawley rat middle cerebral artery occlusion and reperfusion model assessed as decrease in forelimb falling number at 20 to 80 mg/kg administered via oral gavage as qd for 7 days measured on day 2 to 7 during compound dosing post reperfusion by grid test; type: functional, organism-based; outline: as §1
# [13] = test system: Rattus norvegicus; assay: Anti-cerebral ischemia in Sprague-Dawley rat middle cerebral artery occlusion and reperfusion model assessed as decrease in brain infract volume at 20 to 40 mg/kg administered via oral gavage as qd for 7 days measured on day 7 post reperfusion by TTC staining-based assay; type: functional, organism-based
# Outline: (§2)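 Male Sprague-Dawley rats (260e280 g) randomised to MCAO/R, MCAO/R + NBP 80 mg/kg, or MCAO/R + compound at 20, 40 or 80 mg/kg. Rats without neurological impairment, or dead after reperfusion at 0 h, were excluded. On day 7, rats were transcardially perfused with PBS. Brains were cut into six 2-mm sections and stained with 1.5% TTC. Infarct = right pale area/left non-ischemic area, expressed as % of the MCAO/R group.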
# [14] = Drug uptake in Sprague-Dawley rat brain at 40 mg/kg administered via oral gavage measured at 0.083 hrs by LC-MS/MS method; type: ADME, organism-based; conditions: in vivo, BLD = below limit of detection
# Outline: (§3)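 For the time-course, male SD rats (260–280 g) received a single 40 mg/kg oral gavage dose and were killed at 0.083, 0.25, 0.5, 1, 2, 4, 6, 8, 12 and 24 h (n = 3 each). Plasma and brain homogenate (three volumes of saline) were protein-precipitated, centrifuged, and analyzed by validated LC-MS/MS. Results are given as mean ± SD.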
# [15] = Drug uptake in Sprague-Dawley rat brain at 40 mg/kg administered via oral gavage measured at 0.25 hrs by LC-MS/MS method; type: ADME, organism-based; conditions: in vivo, BLD = below limit of detection; outline: as §3
# [16] = Drug uptake in Sprague-Dawley rat brain at 40 mg/kg administered via oral gavage measured at 0.5 hrs by LC-MS/MS method; type: ADME, organism-based; conditions: read-out: Drug uptake; outline: as §3
# [17] = Drug uptake in Sprague-Dawley rat brain at 40 mg/kg administered via oral gavage measured at 1 hr by LC-MS/MS method; type: ADME, organism-based; conditions: read-out: Drug uptake; outline: as §3
# [18] = Drug uptake in Sprague-Dawley rat brain at 40 mg/kg administered via oral gavage measured at 2 hrs by LC-MS/MS method; type: ADME, organism-based; conditions: read-out: Drug uptake; outline: as §3
# [19] = Drug uptake in Sprague-Dawley rat brain at 40 mg/kg administered via oral gavage measured at 4 hrs by LC-MS/MS method; type: ADME, organism-based; conditions: read-out: Drug uptake; outline: as §3
# [20] = Drug uptake in Sprague-Dawley rat brain at 40 mg/kg administered via oral gavage measured at 6 hrs by LC-MS/MS method; type: ADME, organism-based; conditions: read-out: Drug uptake; outline: as §3
# [21] = Drug uptake in Sprague-Dawley rat brain at 40 mg/kg administered via oral gavage measured at 8 hrs by LC-MS/MS method; type: ADME, organism-based; conditions: read-out: Drug uptake; outline: as §3
# [22] = Drug uptake in Sprague-Dawley rat brain at 40 mg/kg administered via oral gavage measured at 12 hrs by LC-MS/MS method; type: ADME, organism-based; conditions: read-out: Drug uptake; outline: as §3
# [23] = Drug uptake in Sprague-Dawley rat brain at 40 mg/kg administered via oral gavage measured at 24 hrs by LC-MS/MS method; type: ADME, organism-based; conditions: read-out: Drug uptake; outline: as §3
# [24] = Plasma concentration in Sprague-Dawley rat at 40 mg/kg administered via oral gavage measured at 0.083 hrs by LC-MS/MS method; type: ADME, organism-based; conditions: in vivo, BLD = below limit of detection; outline: as §3
# [25] = Plasma concentration in Sprague-Dawley rat at 40 mg/kg administered via oral gavage measured at 0.25 hrs by LC-MS/MS method; type: ADME, organism-based; outline: as §3
# [26] = Plasma concentration in Sprague-Dawley rat at 40 mg/kg administered via oral gavage measured at 0.5 hrs by LC-MS/MS method; type: ADME, organism-based; outline: as §3
# [27] = Plasma concentration in Sprague-Dawley rat at 40 mg/kg administered via oral gavage measured at 1 hr by LC-MS/MS method; type: ADME, organism-based; outline: as §3
# [28] = Plasma concentration in Sprague-Dawley rat at 40 mg/kg administered via oral gavage measured at 2 hrs by LC-MS/MS method; type: ADME, organism-based; outline: as §3
# [29] = Plasma concentration in Sprague-Dawley rat at 40 mg/kg administered via oral gavage measured at 4 hrs by LC-MS/MS method; type: ADME, organism-based; outline: as §3
# [30] = Plasma concentration in Sprague-Dawley rat at 40 mg/kg administered via oral gavage measured at 6 hrs by LC-MS/MS method; type: ADME, organism-based; outline: as §3
# [31] = Plasma concentration in Sprague-Dawley rat at 40 mg/kg administered via oral gavage measured at 8 hrs by LC-MS/MS method; type: ADME, organism-based; outline: as §3
# [32] = Plasma concentration in Sprague-Dawley rat at 40 mg/kg administered via oral gavage measured at 12 hrs by LC-MS/MS method; type: ADME, organism-based; outline: as §3
# [33] = Plasma concentration in Sprague-Dawley rat at 40 mg/kg administered via oral gavage measured at 24 hrs by LC-MS/MS method; type: ADME, organism-based; outline: as §3
# [34] = Tmax in Sprague-Dawley rat plasma at 40 mg/kg administered via oral gavage by LC-MS/MS method; type: ADME, organism-based
# [35] = Tmax in Sprague-Dawley rat brain at 40 mg/kg administered via oral gavage by LC-MS/MS method; type: ADME, organism-based
# [36] = Cmax in Sprague-Dawley rat plasma at 40 mg/kg administered via oral gavage by LC-MS/MS method; type: ADME, organism-based; parameters: dose 40 mg/kg, route oral
# [37] = Cmax in Sprague-Dawley rat brain at 40 mg/kg administered via oral gavage by LC-MS/MS method; type: ADME, organism-based; parameters: dose 40 mg/kg, route oral
# [38] = AUC (0 to t) in Sprague-Dawley rat brain at 40 mg/kg administered via oral gavage by LC-MS/MS method; type: ADME, organism-based; conditions: in vivo
# [39] = AUC (0 to t) in Sprague-Dawley rat plasma at 40 mg/kg administered via oral gavage by LC-MS/MS method; type: ADME, organism-based
# [40] = Ratio of AUC (0 to t) in Sprague-Dawley rat brain to plasma at 40 mg/kg administered via oral gavage; type: ADME, organism-based; conditions: read-out: Ratio AUC
# Outline: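 Brain-to-plasma exposure ratio, taken as AUC(0-t) in brain tissue divided by AUC(0-t) in plasma. Male SD rats (260–280 g) received a single 40 mg/kg oral gavage dose and were sampled from 0.083 to 24 h (n = 3 per time point). Brain was homogenized in saline and quantified by LC-MS/MS.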
# [41] = test system: Rattus norvegicus; assay: Reversal of middle cerebral artery occlusion and reperfusion-induced decrease in body weight in Sprague-Dawley rat assessed as body weight at 80 mg/kg administered via oral gavage as qd for 7 days measured on day 7 post reperfusion (reference value: 82%); type: functional; parameters: scale not given: the % may be the effect or the level left
# [42] = test system: Rattus norvegicus; assay: Increase in neurological function in Sprague-Dawley rat middle cerebral artery occlusion and reperfusion model assessed as decrease in behavior deficit at 80 mg/kg administered via oral gavage as qd for 7 days measured on day 7 post reperfusion by Zea Longa's test; type: functional, organism-based; outline: as §1
# [43] = test system: Rattus norvegicus; assay: Anti-cerebral ischemia in Sprague-Dawley rat middle cerebral artery occlusion and reperfusion model assessed as decrease in brain infract volume at 80 mg/kg administered via oral gavage as qd for 7 days measured on day 7 post reperfusion by TTC staining-based assay; type: functional, organism-based; outline: as §2
smiles,measurement,setting,value
COc1ccc2c(c1)c1cc(C=O)c3c(c1n2C)C=CC(C)(C)O3,viability at 10 µM,[1],93.8%
same,viability at 10 µM,[2],94.4%
COc1ccc2[nH]c3c4c(c(C=O)cc3c2c1)OC(C)(C)C=C4 [CLAULANSINE F],viability at 10 µM,[1],87.7%
same,viability at 10 µM,[2],93.1%
CC1=NN(c2ccccc2)C(=O)C1 [EDARAVONE],viability at 10 µM,[3],85.2%
same,viability at 50 µM,[4],86.7%
same,Activity,[5],Active
Cc1cc2c([nH]c3ccc(C(C)(C)C)cc32)c2c1OC(C)(C)C=C2,viability at 10 µM,[1],96.8%
same,viability at 10 µM,[3],119%
same,viability at 10 µM,[2],96.1%
same,viability at 1 µM,[6],97.6%
same,Activity,[7],94.7%
same,survival at 20 mg/kg,[8],81.3%
same,Activity,[9],inactive
same,survival at 40 mg/kg,[10],62.5%
same,Activity,[11],Active
same,Activity,[12],Active
same,Activity,[13],Active
same,Activity,[5],Active
same,Drug uptake,[14],Bld
same,Drug uptake,[15],Bld
same,concentration at 0.5 h,[16],38.5 ng/g
same,concentration at 1 h,[17],129 ng/g
same,concentration at 2 h,[18],1160 ng/g
same,concentration at 4 h,[19],3080 ng/g
same,concentration at 6 h,[20],4720 ng/g
same,concentration at 8 h,[21],5890 ng/g
same,concentration at 12 h,[22],5330 ng/g
same,concentration at 24 h,[23],472 ng/g
same,Cp,[24],Bld
same,concentration at 0.25 h,[25],264 ng/mL
same,concentration at 0.5 h,[26],157 ng/mL
same,concentration at 1 h,[27],324 ng/mL
same,concentration at 2 h,[28],871 ng/mL
same,concentration at 4 h,[29],1110 ng/mL
same,concentration at 6 h,[30],1510 ng/mL
same,concentration at 8 h,[31],1140 ng/mL
same,concentration at 12 h,[32],1040 ng/mL
same,concentration at 24 h,[33],19.6 ng/mL
same,Tmax,[34],6 h
same,Tmax,[35],8 h
same,Cmax,[36],1510 ng/mL
same,Cmax,[37],5890 ng/g
same,AUCt,[38],80618 ng·h/g
same,AUC(0-t),[39],18800 ng·h/mL
same,Kp,[40],4.3
CCCCC1OC(=O)c2ccccc21 (stereo not drawn) [RAC-3-N-BUTYLPHTHALIDE],Activity,[41],87.6%
same,survival at 80 mg/kg,[9]; 168 h,68.8%
same,Activity,[42],Active
same,Activity,[43],Active
